In ChEMBL document CHEMBL4699493, “Development of Bis-cyclic Imidazolidine-4-one Derivatives as Potent Antibacterial Agents” (J Med Chem, 2020):
Values after ≈ are worked out from the molar mass of the structure shown.

Legend:
Klebsiella pneumoniae = assay: Antibacterial activity against Klebsiella pneumoniae ATCC 13383; type: functional
Procedure, shortened: (§1)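 Broth microdilution in TSB. Stocks at 5 mg/mL in DMSO diluted with TSB to 100 μg/mL, then serially diluted; highest test concentration 25 μg/mL. Bacteria grown 16 h, subcultured 6 h to log phase, adjusted to 10^6 CFU/mL by OD600. MIC = lowest concentration giving complete growth inhibition. At least three repeats, each in duplicate.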

Staphylococcus aureus [1] = assay: Antibacterial activity against methicillin-resistant Staphylococcus aureus ATCC 33591; type: functional
Procedure, shortened: (§2)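 Broth microdilution in TSB. Strains were grown 16 h, subcultured 6 h to log phase, then diluted to 10^6 CFU/mL by OD600. Compound came from a 5 mg/mL DMSO stock diluted in TSB and serially diluted, top final concentration 25 μg/mL. MIC was the lowest concentration giving complete growth inhibition. Done ≥3 times in duplicate.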

[2] = Hemolytic activity against mouse RBC measured after 1 hr by microplate reader analysis; type: ADME, cell-based, Erythrocyte; settings: mouse red blood cells (erythrocytes)
Procedure, shortened: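 Mouse red blood cells collected by centrifugation (500–700g, 10 min), washed three times in PBS, and diluted 20-fold in PBS. Mixed with 2-fold serial dilutions of compound (starting at 1 mg/mL in PBS) and incubated 1 h at 37 °C. After centrifugation, supernatant absorbance read at 540 nm. % hemolysis calculated relative to PBS (0%) and 2% Triton (100%). At least three repeats in duplicate.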

[3] = tested on: Staphylococcus epidermidis; assay: Antibacterial activity against methicillin-resistant Staphylococcus epidermidis RP62A; type: functional; procedure, shortened: as §2
Escherichia coli = assay: Antibacterial activity against Escherichia coli ATCC 25922; type: functional; procedure, shortened: as §1
[4] = Selectivity ratio of HC50 for hemolytic activity against mouse RBC to MIC for methicillin-resistant Staphylococcus aureus; type: toxicity; settings: mouse red blood cells (erythrocytes)
Procedure, shortened: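 Mouse RBCs were washed three times in PBS and diluted in 20 volumes of PBS. They were mixed with compound 2-fold serially diluted from 1 mg/mL in PBS, incubated 1 h at 37 °C, then centrifuged; supernatant read at A540. % hemolysis was calculated against PBS (0%) and 2% Triton (100%). Done ≥3 times in duplicate. HC50 was divided by the MRSA MIC.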

Staphylococcus aureus [5] = assay: Antibacterial activity against methicillin-resistant Staphylococcus aureus ATCC 33591 assessed as ratio of MIC after and before 13 serial passages; type: functional
Procedure, shortened: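 Serial-passage resistance test. A first MIC was run by TSB broth microdilution. Bacteria from the well after the last clear well were resuspended to about 10^6 CFU/mL for the next MIC. This was repeated for 13 passages.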

SMILES	MIC (Klebsiella pneumoniae)	MIC (Staphylococcus aureus [1])	HC50 at 1 h [2]	MIC [3]	MIC (Escherichia coli)	selectivity ratio [4]	Ratio (Staphylococcus aureus [5])
NCCCC(=O)N[C@@H](Cc1ccccc1)CN1CC(=O)N(c2ccc(N3CN(C[C@H](Cc4ccccc4)NC(=O)CCCN)CC3=O)cc2)C1	> 25 µg/mL	> 25 µg/mL	> 250 µg/mL	> 25 µg/mL	> 25 µg/mL		
CCCCCCCCCCCC(=O)N[C@@H](CCCCN)CN1CC(=O)N(c2ccc(N3CN(C[C@H](CCCCN)NC(=O)CCCCCCCCCCC)CC3=O)cc2)C1	> 25 µg/mL	1 µg/mL (≈ 1.19 µM)	> 250 µg/mL	2 µg/mL (≈ 2.38 µM)	> 25 µg/mL	> 250	
CCCCCCCCCCCCCC(=O)N[C@@H](CCCCN)CN1CC(=O)N(c2ccc(N3CN(C[C@H](CCCCN)NC(=O)CCCCCCCCCCCCC)CC3=O)cc2)C1	> 25 µg/mL	> 25 µg/mL	> 250 µg/mL	> 25 µg/mL	> 25 µg/mL		
O=C(O)c1cn(C2CC2)c2cc(N3CCNCC3)c(F)cc2c1=O [CIPROFLOXACIN]	0.3 µg/mL (≈ 0.905 µM)	0.15 µg/mL (≈ 0.453 µM)		0.15 µg/mL (≈ 0.453 µM)	0.07 µg/mL (≈ 0.211 µM)		
N=C(N)NCCCC[C@@H](CN1CC(=O)N(c2ccc(N3CN(C[C@H](CCCCNC(=N)N)NC(=O)CC45C[C@H]6C[C@@H](C4)C[C@@H](C5)C6)CC3=O)cc2)C1)NC(=O)CC12C[C@H]3C[C@@H](C1)C[C@@H](C2)C3	> 25 µg/mL	1 µg/mL (≈ 1.1 µM)	250 µg/mL	2 µg/mL (≈ 2.19 µM)	> 25 µg/mL	250	
CCCCCCCCCCCCCCCC(=O)N[C@@H](CCCCN)CN1CC(=O)N(c2ccc(N3CN(C[C@H](CCCCN)NC(=O)CCCCCCCCCCCCCCC)CC3=O)cc2)C1	> 25 µg/mL	> 25 µg/mL	> 250 µg/mL	> 25 µg/mL	> 25 µg/mL		
CCn1cc(C(=O)O)c(=O)c2cc(F)c(N3CCNCC3)cc21 [NORFLOXACIN]							> 22
NCCCC[C@@H](CN1CC(=O)N(c2ccc(N3CN(C[C@H](CCCCN)NC(=O)CC45C[C@H]6C[C@@H](C4)C[C@@H](C5)C6)CC3=O)cc2)C1)NC(=O)CC12C[C@H]3C[C@@H](C1)C[C@@H](C2)C3	> 25 µg/mL	> 25 µg/mL	> 250 µg/mL	> 25 µg/mL	> 25 µg/mL		
CCCCCCCCCC(=O)N[C@@H](CCCCNC(=N)N)CN1CC(=O)N(c2ccc(N3CN(C[C@H](CCCCNC(=N)N)NC(=O)CCCCCCCCC)CC3=O)cc2)C1	5 µg/mL (≈ 5.77 µM)	1 µg/mL (≈ 1.15 µM)	125 µg/mL	5 µg/mL (≈ 5.77 µM)	> 25 µg/mL	125	
CCCCCCCCCC(=O)N[C@@H](Cc1ccccc1)CN1CC(=O)N(c2ccc(N3CN(C[C@H](Cc4ccccc4)NC(=O)CCCCCCCCC)CC3=O)cc2)C1	> 25 µg/mL	> 25 µg/mL	> 250 µg/mL	> 25 µg/mL	> 25 µg/mL		
NCCCC[C@@H](CN1CC(=O)N(c2ccc(N3CN(C[C@H](CCCCN)NC(=O)Cc4ccc5ccccc5c4)CC3=O)cc2)C1)NC(=O)Cc1ccc2ccccc2c1	> 25 µg/mL	> 25 µg/mL	> 250 µg/mL	> 25 µg/mL	> 25 µg/mL		
CCCCCC(=O)N[C@@H](CCCCN)CN1CC(=O)N(c2ccc(N3CN(C[C@H](CCCCN)NC(=O)CCCCC)CC3=O)cc2)C1	> 25 µg/mL	> 25 µg/mL	> 250 µg/mL	> 25 µg/mL	> 25 µg/mL		
CCCCCCCCCC(=O)N[C@@H](CCCCN)CNCC(=O)Nc1ccc(NC(=O)CNC[C@H](CCCCN)NC(=O)CCCCCCCCC)cc1	> 25 µg/mL	2 µg/mL (≈ 2.63 µM)	> 250 µg/mL	2 µg/mL (≈ 2.63 µM)	> 25 µg/mL	> 125	
CCCCCCCC(=O)N[C@@H](CCCCN)CN1CC(=O)N(c2ccc(N3CN(C[C@H](CCCCN)NC(=O)CCCCCCC)CC3=O)cc2)C1	> 25 µg/mL	> 25 µg/mL	> 250 µg/mL	> 25 µg/mL	> 25 µg/mL		
